Screening data (PubChem BioAssay)
HIV Rev-RRE inh – disrupts HIV-1 Rev binding to RRE RNA; Rev peptide-RRE RNA binding, FRET; inhibition, % at 8 µM; hit rate 0.79% among 97,000;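 active = inhibition above the screen-wide mean plus 3 SD, cut at about 35% in these data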
Target sequence (P05866 whole entry, looked up): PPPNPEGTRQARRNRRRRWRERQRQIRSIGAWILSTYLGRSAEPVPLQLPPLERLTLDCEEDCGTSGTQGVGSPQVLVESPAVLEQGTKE
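Test system – labelled RRE RNA duplex and labelled Rev peptide · Signal – fluorescein-to-Cy5 FRET, 480 nm excitation · Evaluation – % inhibition of FRET ratio versus controls · Benchmarks – DMSO low control, neomycin B high control · Incubation – 5 min RNA-compound premix plus 15 min binding step, 25 °C · Medium – HEPES pH 7.5 salt buffer with EDTA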
Cav32 inh – inhibitors of human Cav3.2 T-type calcium channel | O95180 | Cav3.2-expressing cells, Fluo-4 calcium fluorescence FDSS; stronger effect = lower value | B-score at 10 µM | hit rate 4% among 100,000 | AID 449739;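 active = single-dose well whose peak fluorescence ratio is a statistical outlier from its plate by either plate-standardised score or position-corrected B-score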
hDAT+cocaine – changed human dopamine transporter uptake under cocaine IC80; Q01959; LLC-PK1 hDAT cells, [14C]-dopamine uptake with cocaine IC80; actives deviate in either direction; B-score at 10 µM; hit rate 1.3% among 110,000;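 active = Z score or B-score, a plate-position-corrected score, falls beyond the plate's 99.7% confidence bounds, in either direction; inactive = both scores lie inside the 99.7% bounds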
Target sequence (Q01959 whole entry, looked up): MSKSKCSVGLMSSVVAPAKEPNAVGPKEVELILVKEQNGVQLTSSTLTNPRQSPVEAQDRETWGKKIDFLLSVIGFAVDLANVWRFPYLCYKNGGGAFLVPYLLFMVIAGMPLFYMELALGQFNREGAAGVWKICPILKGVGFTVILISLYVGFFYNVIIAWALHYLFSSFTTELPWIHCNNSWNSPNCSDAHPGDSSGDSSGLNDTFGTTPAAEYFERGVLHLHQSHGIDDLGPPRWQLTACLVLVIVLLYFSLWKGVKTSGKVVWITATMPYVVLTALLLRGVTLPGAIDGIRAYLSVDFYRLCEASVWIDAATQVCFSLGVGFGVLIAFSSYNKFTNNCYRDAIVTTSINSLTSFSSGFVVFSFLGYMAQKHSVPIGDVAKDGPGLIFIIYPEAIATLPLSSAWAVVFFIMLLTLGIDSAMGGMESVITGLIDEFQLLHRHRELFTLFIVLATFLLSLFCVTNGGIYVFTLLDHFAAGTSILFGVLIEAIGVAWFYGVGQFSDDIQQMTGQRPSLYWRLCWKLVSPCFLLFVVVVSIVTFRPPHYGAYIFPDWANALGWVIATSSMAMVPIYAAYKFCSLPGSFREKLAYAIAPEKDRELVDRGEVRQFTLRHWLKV
EphB4 antag – EphB4-ephrin-B2 interaction antagonism. P54760. EphB4 LBD / TNYL-RAW-Alexa532 peptide, fluorescence polarization. inhibition, % at 7 µM. hit rate 0.15% among 97,000;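 active = inhibition above the screen-wide mean inhibition plus 3 SD, cut at about 15% in these data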
Large screens that a line does not name were inactive; [ ] = remark or other dose. Shown are actives, neighbours in structure and some others; about 5.4% of the full set was active somewhere.

O=Nc1c(O)n(Cc2ccc(Cl)c(Cl)c2)c2ccccc12	none
Cc1csc(NC(=O)CSc2ncnc3c2cnn3-c2ccccc2Cl)n1	Cav32 inh -5.5
COc1ccc(Cn2nnnc2C(c2ccc(N(C)C)cc2)N2CCC(C)CC2)cc1 (stereo unspecified)	hDAT+cocaine 2
C=CCn1c(=N)c(C(=O)OCC)cc2c(=O)n3cccc(C)c3nc21	none
Cc1cc2n(c1)CCn1c(C)ccc1-2	HIV Rev-RRE inh 45.7
OC1CN=C2C=CC=CN2C1 (stereo unspecified)	Cav32 inh -7.4
CC1(C)CC(=O)C=C(NNC(=O)c2ccccc2O)C1	HIV Rev-RRE inh 36
CCCC1=[N+](CC)CCn2c(C)ccc21	none
O=C(NN1C(=O)c2ccccc2C1=O)C1CCCCC1	none
Cc1ccccc1NC(=S)NC(NC(=O)COc1ccccc1)C(Cl)(Cl)Cl (stereo unspecified)	none
S=C1NCCC12C(=S)Nc1ccccc12 (stereo unspecified)	none (no result: HIV Rev-RRE inh, EphB4 antag)
CCC1Sc2ccccc2N(CC(=O)NCCC2=CCCCC2)C1=O (stereo unspecified)	Cav32 inh -5.8
Cc1cc(=O)oc2c3c4c(cc12)OCCN4CCC3	none
O=C(NC1CCCCC1)C(c1ccccc1F)N(Cc1ccco1)C(=O)Cn1nnc2ccccc21 (stereo unspecified)	none (no result: Cav32 inh, hDAT+cocaine)
O=C(c1ccc(Cl)c(Cl)c1)N1CCC(=O)N(C(COCc2ccccc2)Cc2ccccc2)CC1 (stereo unspecified)	Cav32 inh -5 (no result: HIV Rev-RRE inh, EphB4 antag)
C=CCNc1nc2c(c(=O)[nH]c(=O)n2C)n1Cc1cccc(C)c1	none
O=[N+]([O-])c1ccc(N/N=C/c2c[nH]c3ccccc23)cc1	HIV Rev-RRE inh 58.4[fluorescence artefact?]
COc1cccc(C2NC(=O)N(CCCC(=O)O)C(C)=C2C(=O)OCc2ccccc2)c1 (stereo unspecified)	none (no result: HIV Rev-RRE inh, EphB4 antag)
COc1ccc(N2CCN(Cc3nc(N)nc(Nc4ccccc4OC)n3)CC2)cc1	none
CCCS(=O)(=O)N1CCCC(C(=O)N2CCOCC2)C1 (stereo unspecified)	none
CC1(C)C(=O)Nc2ccccc2N1C(=O)COC(=O)C1CCCCC1	Cav32 inh -5.59
O=S(=O)(NCCSc1ccc(Cl)cc1)c1ccc(F)cc1	Cav32 inh -7.68
Cc1cc(C(F)(F)F)nc(NCc2ccc(F)cc2)n1	Cav32 inh -5.37
CCCCOc1ccc(/C=N/NC(=O)c2csc(C)c2C)cc1	none
COc1ccc(NC(=O)CSc2nnc(-c3cccs3)n2C)cc1OC	none (no result: HIV Rev-RRE inh, EphB4 antag)
COc1cc(OC)c(OC)cc1/C=N/NC(=S)NCC1CCCO1 (stereo unspecified)	none
Cc1[nH]c2ccccc2c1C1C(c2ccccc2)=NN=C(C(C)C)N1O (stereo unspecified)	Cav32 inh -5.4
O=C(CSc1nc(-c2ccc(F)cc2)cc(C(F)(F)F)n1)NCc1ccco1	none
O=C(CC12CC3CC(CC(C3)C1)C2)Nc1cccc2ncccc12	none
COc1cc2cc(CN(Cc3nnnn3Cc3ccco3)C3CCCCC3)c(=O)[nH]c2cc1OC	HIV Rev-RRE inh 45.1, hDAT+cocaine 3
CCOC(=O)c1c(C)[nH]c(C(=O)C(C)OC(=O)c2cccc(OCc3c(C)noc3C)c2)c1C (stereo unspecified)	Cav32 inh -4.7
CCN(CC)c1nc2ccccc2nc1C(C#N)C(=O)NCCc1ccccc1 (stereo unspecified)	none
CCn1c(=O)n(CC)c2cc(S(=O)(=O)Nc3cc(C)cc(C)c3C#N)ccc21	none
CC(CN1CCN(c2ccccc2)CC1)c1ccccc1 (stereo unspecified)	none
CC(=O)Nc1nc(=S)ss1	none
COc1ccc2cc(C3(C)NC(=O)NC3=O)ccc2c1 (stereo unspecified)	HIV Rev-RRE inh 36.9
COC(=O)Nc1ccc(=O)n(Cc2c(Cl)cccc2Cl)c1	none
O=C1NC2(CCc3ccccc32)C(=O)N1CCOc1ccc(Cl)cc1 (stereo unspecified)	Cav32 inh -4.84
Cc1ccc(-c2nnc(N3CCN(C(=O)CSc4ncn[nH]4)CC3)c3ccccc23)cc1	hDAT+cocaine 2.68
COC(=O)c1cccc(N(C(=O)c2cnccn2)C(C(=O)NC2CCCCC2)c2cn(C)nc2C)c1 (stereo unspecified)	none
O=C(O)c1cnc(-c2ccccc2)nc1Sc1ccccc1Cl	Cav32 inh -6.36
O=c1[nH]c2cc3c(cc2cc1CN(Cc1nnnn1CC1CCCO1)C1CCCCC1)OCO3 (stereo unspecified)	HIV Rev-RRE inh 39 (no result: Cav32 inh, hDAT+cocaine)
O=S(=O)(Nc1nc2ccccc2nc1N1CCN(c2ccccc2F)CC1)c1ccc(Cl)cc1	Cav32 inh -5.71
O=C(N/N=C/c1ccc(Sc2ccccn2)o1)c1cc2ccccc2cc1O	Cav32 inh -4.99
Cc1occc1-c1nnc(SCC(=O)Nc2ccccc2)n1Cc1ccccc1	none
COC(=O)N1[C@H](C)C=C[C@]1(Cc1ccccc1)C(=O)NCCCNc1ncc(C(F)(F)F)cc1Cl	none (no result: HIV Rev-RRE inh, EphB4 antag)
CCCCC(=O)Nc1ccc(C(=O)N2CCN(C)CC2)cc1	none (no result: Cav32 inh)
O=C(NCSc1ccnc(SCNC(=O)c2ccc(F)cc2)n1)c1ccc(F)cc1	none
CCN1C(=O)N[C@@H](CCc2ccccc2)[C@H](C(=O)OC)[C@H]1C	none (no result: HIV Rev-RRE inh, EphB4 antag)
CCc1ccc(NC(=O)CN2CCc3ccccc3C2)cc1	none
COc1ccc(-c2nc(Cn3c(SCc4ccc(F)cc4)nc4ccncc43)c(C)o2)cc1OC	hDAT+cocaine 3.09
COc1ccccc1C(=O)Nc1sc2c(c1C(=O)NCc1ccco1)CCCC2	none
Cc1nn(CCC#N)c2nc(-c3ccccc3)cc(C(F)(F)F)c12	none
C=CCn1c(=O)/c(=C/c2ccc(C)o2)s/c1=C(/C#N)C(=O)c1ccccc1	HIV Rev-RRE inh 117.6[fluorescence artefact?]
Clc1ccc(-n2cccc2/C=N/n2cnnc2)cc1	none
c1ccc(Cc2nnc(-c3ccccc3)o2)cc1	Cav32 inh -5.5
CCSC1=NC2(CCCCC2)Nc2sc3c(c21)CCCC3	none
Cc1cc2cc(CNC(=O)c3ccc(Br)o3)ccc2[nH]1	Cav32 inh -6.04 (no result: HIV Rev-RRE inh, EphB4 antag)
COc1ccc(NC(=O)CSc2nc3c(c(-c4cccs4)c2C#N)CN(C)CC3)cc1OC	HIV Rev-RRE inh 63
O=C(NCc1ccc2c(c1)OCO2)C1CCC(CNS(=O)(=O)c2ccccc2)CC1 (stereo unspecified)	Cav32 inh -3.8
CCOC(=O)c1c(NC(=S)Nc2ccccc2)sc2c1CCN(CCc1ccccc1)C2	HIV Rev-RRE inh 124.0[fluorescence artefact?] (no result: Cav32 inh, hDAT+cocaine)
O=C(CN1CCC(C(=O)c2ccc(F)cc2)CC1)Nc1ccc(F)cc1	Cav32 inh -5.4
COCC(=O)Nc1cccc2ccccc12	none
COC1=CC(=O)C(O)=C(CCCCCCC/C=C/CCCCCCCC2=C(O)C(=O)C=C(OC)C2=O)C1=O	Cav32 inh -5.2 (no result: HIV Rev-RRE inh, EphB4 antag)
N#CCC(=N)N1CCN(c2ccccc2Cl)CC1	none
Nc1c(-c2ccc(Cl)cc2)cnn1C1CCS(=O)(=O)C1 (stereo unspecified)	none
COc1cccc(NC(=O)c2nnn(CCc3ccccc3)c2N)c1	Cav32 inh -2.6
Cc1ccccc1NCC(=O)N/N=C/C(Br)=C/c1ccccc1	none
Cn1cccc1/C=N/n1cnnc1	hDAT+cocaine 2.76
